Experiments:
[1] = Growth inhibition of human A375-C5 cells after 48 hrs by SRB assay; type: functional; conditions: A375-C5, 48 h
Method in brief: (§1)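 Adherent cells kept in RPMI-1640 with 5% heat-inactivated FBS, 2 mM glutamine and antibiotics at 37 °C, 5% CO₂. Plated at 1.5 ×10⁵ cells/mL (MCF-7) or 0.75 ×10⁵ cells/mL (A375-C5, NCI-H460) and grown 24 h. […] TCA fixation, SRB stain, absorbance 492 nm. GI₅₀ is 50% inhibition of net growth; mean ± SEM, three experiments in duplicate.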

[2] = system: NCI-H460; test: Growth inhibition of human NCI-H460 cells after 48 hrs by SRB assay; type: functional; conditions: NCI-H460, 48 h; method in brief: as §1
[3] = system: NCI-H460; test: Induction of apoptosis in human NCI-H460 cells at GI50 after 48 hrs by V-FITC/propidium iodide staining-based flow cytometry; type: functional
[4] = system: NCI-H460; test: Cell cycle arrest in human NCI-H460 cells assessed as accumulation at S phase at GI50 after 48 hrs by flow cytometry; type: functional
[5] = system: NCI-H460; test: Cell cycle arrest in human NCI-H460 cells assessed as accumulation at G0/G1 phase at GI50 after 48 hrs by flow cytometry; type: functional
[6] = system: NCI-H460; test: Cell cycle arrest in human NCI-H460 cells assessed as accumulation at G2/M phase at GI50 after 48 hrs by flow cytometry; type: functional
[7] = system: MCF7; test: Growth inhibition of human MCF7 cells after 48 hrs by SRB assay; type: functional; conditions: MCF7, 48 h; method in brief: as §1
[8] = Solubility of the compound in DMSO at 150 uM; type: physicochemical

SMILES	GI50 [2] [µM]	GI50 [7] [µM]	solubility [8]	GI50 [1] [µM]	Activity [3] [%]	Activity [4] [%]	Activity [5] [%]	Activity [6] [%]
COC(=O)c1sc2cc(C#Cc3ccccc3N)cnc2c1N	5.7	4.1		3.1	25.3	23.1	54.7	24.6
COC(=O)c1sc2cc(C#Cc3ccccc3F)cnc2c1N	> 150	> 150		> 150				
COC(=O)c1sc2cc(C#Cc3ccccn3)cnc2c1N	34.9	37.4		13.9				
C[S+](C)[O-] [DIMETHYL SULFOXIDE]					12.2	28.8	55.1	16.1
COC(=O)c1sc2cc(C#Cc3ccccc3OC)cnc2c1N	> 47.3	> 47.3		> 47.3				
COC(=O)c1sc2cc(C#Cc3ccsc3)cnc2c1N	24.8	27.7		29.6				
COc1cccc2c1C(=O)c1c(O)c3c(c(O)c1C2=O)C[C@@](O)(C(=O)CO)C[C@@H]3O[C@H]1C[C@H](N)[C@H](O)[C@H](C)O1 [DOXORUBICIN]			Insoluble					
COC(=O)c1sc2cc(C#Cc3cccnc3)cnc2c1N	> 150	> 150		> 150				
COC(=O)c1sc2cc(C#Cc3cccc(OC)c3)cnc2c1N	49	33.4		> 75				

The next lines start with results.

GI50 [2] [µM]	GI50 [7] [µM]	solubility [8]	SMILES	GI50 [1] [µM]	Activity [3] [%]	Activity [4] [%]	Activity [5] [%]	Activity [6] [%]
8.9	2.6		COC(=O)c1sc2cc(C#Cc3ccc(N)cc3)cnc2c1N	4.8	17	18.6	68	13.4
0.32	0.46		COC(=O)c1sc2cc(C#Cc3ccc(OC)cc3)cnc2c1N	> 37.5	18.7	22	59.7	18.3
16.6	20.6		COC(=O)c1sc2cc(C#Cc3ccc(N(C)C)cc3)cnc2c1N	17.7				
24	29		COC(=O)c1sc2cc(C#Cc3ccc(F)cc3)cnc2c1N	48.4				
> 150	> 150		COC(=O)c1sc2cc(C#Cc3ccccc3)cnc2c1N	> 150				
11.5	10.8		COC(=O)c1sc2cc(C#Cc3cccc(N)c3)cnc2c1N	11.6				
